The source made the active and inactive calls. The calls are words filed in the database; no cut-off is given here. Peptide text beside a SMILES is read from it.
Key:
Neuropilin-1 [1] = biological target: T1, Neuropilin-1 (Homo sapiens, UniProt O14786); assay: Inhibition of biotinylated VEGF-A165 binding to recombinant NRP1 (unknown origin) at 100 uM measured after 2 hrs by competition binding assay relative to VEGF-A165
Procedure, shortened: (§1)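 Competition ELISA. Wells coated overnight at room temperature with recombinant chimeric NRP-1 or KDR in PBS, then blocked with 0.5% BSA/PBS for 1 h at 37 °C. Biotinylated VEGF-A165 (5 ng/mL, heparin-containing blocking buffer) incubated 2 h at room temperature with or without compound; unlabelled VEGF-A165 as positive control. Bound tracer detected with streptavidin-HRP, read at 450 nm. Three independent experiments, triplicates.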

Neuropilin-1 [2] = biological target: T1, Neuropilin-1; assay: Inhibition of biotinylated VEGF-A165 binding to recombinant NRP1 (unknown origin) measured after 2 hrs by competition binding assay; procedure, shortened: as §1
Neuropilin-1 [3] = biological target: T1, Neuropilin-1; assay: Binding affinity to NRP1 in HUVEC assessed as increase in AKT phosphorylation at 50 uM by Western blot analysis; type: cell-based
Procedure, shortened: (§2)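 HUVECs exposed to 50 µM compound; tuftsin as reference. Lysate protein (40 µg) resolved by SDS-PAGE and blotted to PVDF. Probed overnight at 4 °C for pAKT (Ser473), total AKT, pERK1/2 (Thr202/Tyr204) and total ERK1/2. ECL detection and densitometry. Phospho/total band ratio normalized to non-treated cells.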

Neuropilin-1 [4] = biological target: T1, Neuropilin-1; assay: Binding affinity to NRP1 in HUVEC assessed as ratio of phosphorylated ERK to total ERK at 50 uM by Western blot analysis; type: cell-based; procedure, shortened: as §2

T1 sequence (O14786 whole entry): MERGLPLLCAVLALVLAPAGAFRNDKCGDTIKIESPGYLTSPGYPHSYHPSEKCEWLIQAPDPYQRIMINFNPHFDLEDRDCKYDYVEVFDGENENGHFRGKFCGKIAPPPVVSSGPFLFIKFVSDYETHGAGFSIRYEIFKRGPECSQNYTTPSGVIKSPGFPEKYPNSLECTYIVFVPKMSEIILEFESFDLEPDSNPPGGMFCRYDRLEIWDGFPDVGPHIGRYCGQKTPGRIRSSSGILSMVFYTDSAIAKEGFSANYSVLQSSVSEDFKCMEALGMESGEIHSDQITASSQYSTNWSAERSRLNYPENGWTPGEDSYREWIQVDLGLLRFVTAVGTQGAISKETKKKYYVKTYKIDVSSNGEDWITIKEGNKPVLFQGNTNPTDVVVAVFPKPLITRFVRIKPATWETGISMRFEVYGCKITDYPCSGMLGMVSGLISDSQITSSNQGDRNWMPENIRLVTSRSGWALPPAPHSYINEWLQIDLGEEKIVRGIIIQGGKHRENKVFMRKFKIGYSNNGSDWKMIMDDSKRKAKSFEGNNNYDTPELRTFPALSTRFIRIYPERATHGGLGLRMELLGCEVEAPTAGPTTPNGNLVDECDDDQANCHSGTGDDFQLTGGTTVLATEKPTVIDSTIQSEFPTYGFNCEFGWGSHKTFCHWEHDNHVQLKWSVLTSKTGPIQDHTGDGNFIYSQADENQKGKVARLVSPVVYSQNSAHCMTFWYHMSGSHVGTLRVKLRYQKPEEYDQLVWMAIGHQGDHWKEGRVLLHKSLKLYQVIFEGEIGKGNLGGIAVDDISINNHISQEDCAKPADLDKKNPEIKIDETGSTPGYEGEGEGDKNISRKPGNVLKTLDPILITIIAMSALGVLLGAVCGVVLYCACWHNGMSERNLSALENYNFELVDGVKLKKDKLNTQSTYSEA

Row | Compound | inhibition (Neuropilin-1 [1]) | further results
1 | CC1(C)O[C@@H]2[C@H](O1)[C@H](CN(CCCCNC(=N)N)C(=N)N)O[C@@H]2CC(=O)NCCc1c[nH]c2ccccc12 | 39% | –
2 | N=C(N)NCCc1cn(C[C@@H]2O[C@H](CC(=O)NCCc3c[nH]c4ccccc34)[C@H](O)[C@@H]2O)nn1 | 37% | –
3 | CC1(C)O[C@@H]2[C@H](O1)[C@H](CN(CCCCCNC(=N)N)C(=N)N)O[C@@H]2CC(=O)NCCc1c[nH]c2ccccc12 | 52% | IC50 (Neuropilin-1 [2]): 120 µM
4 | C[C@@H](O)[C@H](N)C(=O)N[C@@H](CCCCN)C(=O)N1CCC[C@H]1C(=O)N[C@@H](CCCNC(=N)N)C(=O)O (H-TKPR-OH) | – | IC50 (Neuropilin-1 [2]): 25 µM; Activity (Neuropilin-1 [3]): Active; Ratio (Neuropilin-1 [4]): 0.88

Continued, in another order:

Row | inhibition (Neuropilin-1 [1]) | Compound | further results
5 | 5% | CC1(C)O[C@@H]2[C@H](O1)[C@H](CN(CCCNC(=N)N)C(=N)N)O[C@@H]2CC(=O)NCCc1c[nH]c2ccccc12 | –
6 | 5% | CC1(C)O[C@@H]2[C@H](O1)[C@H](Cn1cc(CCNC(=N)N)nn1)O[C@@H]2CC(=O)NCCc1c[nH]c2ccccc12 | –
7 | 18% | CC1(C)O[C@@H]2[C@H](O1)[C@H](Cn1cc(CCCNC(=N)N)nn1)O[C@@H]2CC(=O)NCCc1c[nH]c2ccccc12 | –
8 | 4% | N=C(N)NCCCc1cn(C[C@@H]2O[C@H](CC(=O)NCCc3c[nH]c4ccccc34)[C@H](O)[C@@H]2O)nn1 | –
9 | 26% | CC1(C)O[C@@H]2[C@H](O1)[C@@H](CN(CCNC(=N)N)C(=N)N)O[C@@H]2CC(=O)NCCc1c[nH]c2ccccc12 | –

Source: ChEMBL document CHEMBL4428108, “Carbohydrate-based peptidomimetics targeting neuropilin-1: Synthesis, molecular docking study and in vitro biological activities” (Bioorg Med Chem, 2016)
